Data published in ChEMBL document CHEMBL1145035, “Design of selective peptidomimetic agonists for the human orphan receptor BRS-3” (J Med Chem, 2003).
Activity calls are given as the source filed them. No cut-off for these calls is given here. Square brackets hold non-standard residues; d marks the D form. Peptide text beside a SMILES is read from it. * marks the point of attachment. NHPhenethyl = c1ccc(CCN*)cc1; Nle = CCCC[C@H](N)C(=O)O; PhAc = O=C(Cc1ccccc1)*; βAla = NCCC(=O)O

Tests used:
[1] = molecular target: T1, Bombesin receptor subtype-3 (Homo sapiens, UniProt P32247); test: Effective concentration required against human bombesin receptor 3 (BRS-3) in CHO cells by using FLIPR assay.; format: functional, cell-based
T1 sequence (P32247 whole entry): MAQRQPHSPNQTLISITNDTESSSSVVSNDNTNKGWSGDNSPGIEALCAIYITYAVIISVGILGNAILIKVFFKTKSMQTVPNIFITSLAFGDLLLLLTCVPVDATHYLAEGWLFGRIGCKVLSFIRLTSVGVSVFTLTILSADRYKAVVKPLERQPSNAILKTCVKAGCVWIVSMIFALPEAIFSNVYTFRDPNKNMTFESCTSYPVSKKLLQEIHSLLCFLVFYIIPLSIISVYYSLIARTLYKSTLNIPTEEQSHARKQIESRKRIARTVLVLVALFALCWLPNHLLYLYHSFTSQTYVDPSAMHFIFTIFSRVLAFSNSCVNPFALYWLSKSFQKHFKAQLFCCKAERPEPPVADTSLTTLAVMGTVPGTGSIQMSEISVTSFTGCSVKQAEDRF

[2] = molecular target: T2, Gastrin-releasing peptide receptor (Homo sapiens, UniProt P30550); test: Effective concentration required against gastrin releasing peptide receptor (GRP-R) in CHO cells by using FLIPR assay; format: functional, cell-based
Target sequence in this assay (P30550 whole entry): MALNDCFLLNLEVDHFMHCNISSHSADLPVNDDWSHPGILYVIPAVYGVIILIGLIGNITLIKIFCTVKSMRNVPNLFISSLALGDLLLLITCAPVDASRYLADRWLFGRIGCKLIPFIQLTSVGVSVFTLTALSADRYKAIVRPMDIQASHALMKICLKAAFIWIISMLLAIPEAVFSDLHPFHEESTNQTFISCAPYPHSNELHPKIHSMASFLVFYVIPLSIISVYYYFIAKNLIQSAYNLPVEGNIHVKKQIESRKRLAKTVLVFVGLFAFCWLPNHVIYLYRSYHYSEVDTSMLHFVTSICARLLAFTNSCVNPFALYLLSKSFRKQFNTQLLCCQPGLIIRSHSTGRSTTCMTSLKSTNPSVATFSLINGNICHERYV

[3] = molecular target: T3, Neuromedin-B receptor (Homo sapiens, UniProt P28336); test: (§1) Effective concentration required against nueromedin B receptor (NMB-R) in CHO cells by using FLIPR assay; format: functional, cell-based
Summary of the method: (§2)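 Intracellular Ca2+ mobilization was read by FLIPR in CHO cells transfected with the human receptor. NMB was the reference for NMB-R and GRP for GRP-R. EC50 values (±SEM) come from independent concentration–response curves, 4 to 30 per compound depending on the series.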
Target sequence in this assay (P28336 whole entry): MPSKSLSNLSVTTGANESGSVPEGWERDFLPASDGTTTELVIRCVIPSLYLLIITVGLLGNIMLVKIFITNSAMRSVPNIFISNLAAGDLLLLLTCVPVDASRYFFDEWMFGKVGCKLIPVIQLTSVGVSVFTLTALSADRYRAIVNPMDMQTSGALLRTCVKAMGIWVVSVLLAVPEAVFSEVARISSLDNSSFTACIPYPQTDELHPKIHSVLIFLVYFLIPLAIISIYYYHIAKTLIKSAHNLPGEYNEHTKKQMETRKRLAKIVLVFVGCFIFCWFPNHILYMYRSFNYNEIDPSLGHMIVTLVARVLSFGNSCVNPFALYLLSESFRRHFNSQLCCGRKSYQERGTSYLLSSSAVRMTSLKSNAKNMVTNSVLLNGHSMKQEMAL

[4] = Emax
[5] = molecular target: T2, Gastrin-releasing peptide receptor; test: Effective concentration required against gastrin releasing peptide receptor (GRP-R) in CHO cells by using FLIPR assay.; format: functional, cell-based; summary of the method: as §2
Target sequence in this assay (P30550 whole entry, looked up): as the sequence (P30550 whole entry) above

[6] = molecular target: T3, Neuromedin-B receptor; test: Effective concentration required against nueromedin B receptor (NMB-R) in CHO cells by using FLIPR assay.; format: functional, cell-based; summary of the method: as §2
Target sequence in this assay (P28336 whole entry, looked up): as the sequence (P28336 whole entry) above

[7] = molecular target: T3, Neuromedin-B receptor; test: as §1; format: functional, cell-based; remark: listed apart in the source
Target sequence in this assay (P28336 whole entry): as above

SMILES	EC50 [1] [nM]	EC50 [2] [nM]	EC50 [3] [nM]	Emax [4]	NA [5]	NA [6]	EC50 [7] [nM]
CSCC[C@H](NC(=O)[C@H](CC(C)C)NC(=O)[C@H](Cc1c[nH]cn1)NC(=O)CNC(=O)[C@@H](NC(=O)[C@H](C)NC(=O)[C@H](Cc1c[nH]c2ccccc12)NC(=O)[C@H](Cc1c[nH]cn1)NC(=O)[C@H](CC(N)=O)NC(=O)CNC(=O)[C@H](CCCN=C(N)N)NC(=O)[C@@H]1CCCN1C(=O)[C@H](Cc1ccc(O)cc1)NC(=O)[C@H](CCSC)NC(=O)[C@H](CCCCN)NC(=O)[C@@H](NC(=O)[C@H](CC(C)C)NC(=O)[C@@H](NC(=O)[C@@H](NC(=O)CNC(=O)CNC(=O)CNC(=O)[C@H](C)NC(=O)[C@@H]1CCCN1C(=O)[C@H](CC(C)C)NC(=O)[C@@H]1CCCN1C(=O)[C@@H](N)C(C)C)[C@@H](C)O)C(C)C)[C@@H](C)O)C(C)C)C(N)=O	6400	34	3200	–	–	–	–
C[C@H](NC(=O)Cc1ccc2c(c1)OCO2)C(=O)N[C@@H](Cc1c[nH]c2ccccc12)C(=O)NCCc1ccccc1	7.8	–	–	75	inactive	inactive	–
C[C@H](NC(=O)CC1NCCc2ccccc21)C(=O)N[C@@H](Cc1c[nH]c2ccccc12)C(=O)NCCc1ccccc1 (some centres undefined)	310	–	–	69	inactive	inactive	–
O=C(CN1CCC(Cc2ccccc2)CC1)NC(Cc1c[nH]c2ccccc12)C(=O)NCCc1ccccc1 (centres undefined)	30	–	–	84	inactive	inactive	–
C[C@H](NC(=O)Cc1ccccc1)C(=O)N[C@@H](Cc1c[nH]c2ccccc12)C(=O)NCCc1ccccc1 (PhAc-Ala-Trp-NHPhenethyl)	2.1	–	–	71	inactive	inactive	–
C[C@H](NC(=O)Cc1ccc(Cl)cc1)C(=O)N[C@@H](Cc1c[nH]c2ccccc12)C(=O)NCCc1ccccc1	140	–	–	75	inactive	inactive	–
NC(=O)CC[C@H](NC(=O)Cc1ccccc1)C(=O)N[C@@H](Cc1c[nH]c2ccccc12)C(=O)NCCc1ccccc1 (PhAc-Gln-Trp-NHPhenethyl)	1200	19100	15000	38	–	–	–
O=C(N/N=C/c1ccco1)NC(Cc1c[nH]c2ccccc12)C(=O)NCCc1ccccc1 (centres undefined)	1.5	–	–	94	inactive	inactive	–
CSCC[C@H](NC(=O)[C@H](Cc1ccccc1)NC(=O)[C@H](Cc1cnc[nH]1)NC(=O)CNC(=O)[C@@H](NC(=O)[C@H](C)NC(=O)[C@H](Cc1c[nH]c2ccccc12)NC(=O)[C@H](CC(C)C)NC(=O)[C@H](CC(N)=O)NC(=O)CN)[C@@H](C)O)C(N)=O	4500	41	120	–	–	–	–
O=C(N/N=C/c1ccc(-c2cccs2)cc1)NC(Cc1c[nH]c2ccccc12)C(=O)NCCc1ccccc1 (centres undefined)	7900	–	–	58	inactive	inactive	–
NC(=O)CC[C@H](NC(=O)Cc1cc2ccccc2[nH]1)C(=O)N[C@@H](Cc1c[nH]c2ccccc12)C(=O)NCCc1ccccc1	–	–	–	82	inactive	inactive	–
O=C(NNCc1ccccc1)NC(Cc1c[nH]c2ccccc12)C(=O)NCCc1ccccc1 (centres undefined)	15	–	–	81	inactive	inactive	–
C[C@H](NCc1ccccc1)C(=O)N[C@@H](Cc1c[nH]c2ccccc12)C(=O)NCCc1ccccc1	46	–	–	86	inactive	inactive	–
O=C(CN1CCN(Cc2ccccc2)CC1)NC(Cc1c[nH]c2ccccc12)C(=O)NCCc1ccccc1 (centres undefined)	70	–	–	90	inactive	inactive	–
O=C(CNCc1cccnc1)NC(Cc1c[nH]c2ccccc12)C(=O)NCCc1ccccc1 (centres undefined)	–	–	–	82	inactive	inactive	–
O=C(CNCCc1ccccc1)NC(Cc1c[nH]c2ccccc12)C(=O)NCCc1ccccc1 (centres undefined)	–	–	–	92	inactive	inactive	–
NC(=O)CC[C@H](NC(=O)[C@H](N)Cc1ccccc1)C(=O)N[C@@H](Cc1c[nH]c2ccccc12)C(=O)NCCc1ccccc1	710	–	–	–	inactive	inactive	–
C[C@H](NC(=O)Cc1cc2ccccc2[nH]1)C(=O)N[C@@H](Cc1c[nH]c2ccccc12)C(=O)NCCc1ccccc1	79	–	–	69	inactive	inactive	–

SMILES	EC50 [1] [nM]	EC50 [2] [nM]	EC50 [3] [nM]	Emax [4]	NA [5]	NA [6]	EC50 [7] [nM]
C[C@H](NC(=O)Cc1cccnc1)C(=O)N[C@@H](Cc1c[nH]c2ccccc12)C(=O)NCCc1ccccc1	–	–	–	74	inactive	inactive	–
O=C(CNCc1ccccc1)NC(Cc1c[nH]c2ccccc12)C(=O)NCCc1ccccc1 (centres undefined)	–	–	–	87	inactive	inactive	–
O=C(Cc1ccc(Cl)cc1)NNC(=O)NC(Cc1c[nH]c2ccccc12)C(=O)NCCc1ccccc1 (centres undefined)	–	–	–	89	inactive	inactive	–
O=C(CC1NCCc2ccccc21)NNC(=O)N[C@H](Cc1c[nH]c2ccccc12)C(=O)NCCc1ccccc1 (some centres undefined)	19	–	–	91	inactive	inactive	–
O=C(NNCc1ccco1)NC(Cc1c[nH]c2ccccc12)C(=O)NCCc1ccccc1 (centres undefined)	24	–	–	96	inactive	inactive	–
C[C@H](NC(=O)CCc1ccc(Cl)cc1)C(=O)N[C@@H](Cc1c[nH]c2ccccc12)C(=O)NCCc1ccccc1	6400	–	–	30	inactive	inactive	–
O=C(CC1NCCc2ccccc21)NNC(=O)NC(Cc1c[nH]c2ccccc12)C(=O)NCCc1ccccc1 (centres undefined)	9.3	–	–	95	inactive	inactive	–
O=C(Cc1cccnc1)NNC(=O)NC(Cc1c[nH]c2ccccc12)C(=O)NCCc1ccccc1 (centres undefined)	1.4	–	–	102	inactive	inactive	–
NC(=O)CC[C@H](NC(=O)CCc1ccc(Cl)cc1)C(=O)N[C@@H](Cc1c[nH]c2ccccc12)C(=O)NCCc1ccccc1	230	–	–	68	inactive	inactive	–
C[C@H](NCCc1ccccc1)C(=O)N[C@@H](Cc1c[nH]c2ccccc12)C(=O)NCCc1ccccc1	–	–	–	82	inactive	inactive	–
O=C(CNCc1ccc(Cl)cc1)NC(Cc1c[nH]c2ccccc12)C(=O)NCCc1ccccc1 (centres undefined)	–	–	–	81	inactive	inactive	–
NC(=O)CC[C@H](NC(=O)Cc1ccc(Cl)cc1)C(=O)N[C@@H](Cc1c[nH]c2ccccc12)C(=O)NCCc1ccccc1	1400	12200	18500	62	–	–	–
C[C@H](NCc1ccc(Cl)cc1)C(=O)N[C@@H](Cc1c[nH]c2ccccc12)C(=O)NCCc1ccccc1	4	–	–	83	inactive	inactive	–
O=C(Cc1ccccc1)NNC(=O)NC(Cc1c[nH]c2ccccc12)C(=O)NCCc1ccccc1 (centres undefined)	–	–	–	86	inactive	inactive	–
O=C(NNCc1ccc(Cl)cc1)NC(Cc1c[nH]c2ccccc12)C(=O)NCCc1ccccc1 (centres undefined)	6	–	–	83	inactive	inactive	–
O=C(N/N=C/c1ccc(Cl)cc1)NC(Cc1c[nH]c2ccccc12)C(=O)NCCc1ccccc1 (centres undefined)	2700	–	–	78	inactive	inactive	–
CCCC[C@H](NC(=O)[C@H](Cc1ccccc1)NC(=O)[C@H](Cc1cnc[nH]1)NC(=O)CCNC(=O)[C@@H](NC(=O)[C@H](C)NC(=O)[C@H](Cc1c[nH]c2ccccc12)NC(=O)[C@H](CCC(N)=O)NC(=O)[C@H](N)Cc1ccc(O)cc1)C(C)C)C(N)=O (H-[dY]QWAV[βAla]HF[Nle]-NH2)	151	–	–	–	–	–	310
O=C(Cc1cc2ccccc2[nH]1)NNC(=O)NC(Cc1c[nH]c2ccccc12)C(=O)NCCc1ccccc1 (centres undefined)	–	–	–	84	inactive	inactive	–
